# Reference: ChEMBL document CHEMBL3611989, “Discovery and characterization of aryl isonitriles as a new class of compounds versus methicillin- and vancomycin-resistant Staphylococcus aureus” (Eur J Med Chem, 2015)
# System: Staphylococcus aureus
# Assay: Antimicrobial activity against vancomycin-intermediate-resistant Staphylococcus aureus NRS1 assessed as reduction in bacterial growth incubated for 18 to 20 hrs at 37 degC by broth microdilution method
# Format: functional
# Conditions: not given
# In short: (§1)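 Modified CLSI broth microdilution. Bacterial suspension of about 1 × 10^5 CFU/mL in tryptic soy broth. Each agent was added in triplicate to the first row and serially diluted down the plate. Plates were incubated at 37 °C for 18-20 h. MIC was read as the lowest concentration with no visible growth.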
row,Structure (SMILES),MIC
1,[C-]#[N+]c1ccccc1/C=C/c1ccccn1,64 µM
2,[C-]#[N+]c1ccccc1/C=C/c1ccc(C(F)(F)F)cc1,2 µM
3,[C-]#[N+]c1ccccc1/C=C/c1ccccc1,2 µM
4,CC/C(=C\c1ccccc1)c1ccccc1,> 128 µM
5,[C-]#[N+]c1ccc(/C=C/c2ccccc2)cc1,> 128 µM
6,[C-]#[N+]c1ccccc1/C=C/c1ccccc1C(F)(F)F,8 µM
7,[C-]#[N+]c1ccccc1/C=C/c1ccccc1OC,4 µM
8,[C-]#[N+]c1ccccc1/C=C(\CC)c1ccccc1,8 µM

# System: Staphylococcus aureus
# Assay: Antimicrobial activity against methicillin-resistant Staphylococcus aureus USA300 assessed as reduction in bacterial growth incubated for 18 to 20 hrs at 37 degC by broth microdilution method
# Format: functional
# Conditions: not given
# In short: as §1
row,Structure (SMILES),MIC
1,[C-]#[N+]c1ccccc1/C=C/c1ccccn1,16 µM
2,[C-]#[N+]c1ccccc1/C=C/c1ccc(C(F)(F)F)cc1,8 µM
3,[C-]#[N+]c1ccccc1/C=C/c1ccccc1,4 µM
4,CC/C(=C\c1ccccc1)c1ccccc1,> 128 µM
5,[C-]#[N+]c1ccc(/C=C/c2ccccc2)cc1,4 µM
6,[C-]#[N+]c1ccccc1/C=C/c1ccccc1C(F)(F)F,32 µM
7,[C-]#[N+]c1ccccc1/C=C/c1ccccc1OC,8 µM
8,[C-]#[N+]c1ccccc1/C=C(\CC)c1ccccc1,32 µM

# System: not listed separately
# Assay: Metabolic stability in human liver microsomes assessed as compound remaining incubated for 60 mins in absence of NADPH
# Format: ADME
# Conditions: read-out: Stability
row,Structure (SMILES),remaining at 1 h
1,[C-]#[N+]c1ccccc1/C=C/c1ccccc1,51%

# System: Staphylococcus aureus
# Assay: Antimicrobial activity against vancomycin-resistant Staphylococcus aureus VRS2 assessed as reduction in bacterial growth incubated for 18 to 20 hrs at 37 degC by broth microdilution method
# Format: functional
# Conditions: not given
# In short: as §1
row,Structure (SMILES),MIC
1,[C-]#[N+]c1ccccc1/C=C/c1ccccn1,32 µM
2,[C-]#[N+]c1ccccc1/C=C/c1ccc(C(F)(F)F)cc1,16 µM
3,[C-]#[N+]c1ccccc1/C=C/c1ccccc1,32 µM
4,CC/C(=C\c1ccccc1)c1ccccc1,> 128 µM
5,[C-]#[N+]c1ccc(/C=C/c2ccccc2)cc1,> 128 µM
6,[C-]#[N+]c1ccccc1/C=C/c1ccccc1C(F)(F)F,32 µM
7,[C-]#[N+]c1ccccc1/C=C/c1ccccc1OC,16 µM
8,[C-]#[N+]c1ccccc1/C=C(\CC)c1ccccc1,32 µM

# System: Staphylococcus aureus
# Assay: Antimicrobial activity against methicillin-resistant Staphylococcus aureus USA500 assessed as reduction in bacterial growth incubated for 18 to 20 hrs at 37 degC by broth microdilution method
# Format: functional
# Conditions: not given
# In short: as §1
row,Structure (SMILES),MIC
1,[C-]#[N+]c1ccccc1/C=C/c1ccccn1,64 µM
2,[C-]#[N+]c1ccccc1/C=C/c1ccc(C(F)(F)F)cc1,16 µM
3,[C-]#[N+]c1ccccc1/C=C/c1ccccc1,32 µM
4,CC/C(=C\c1ccccc1)c1ccccc1,> 128 µM
5,[C-]#[N+]c1ccc(/C=C/c2ccccc2)cc1,16 µM
6,[C-]#[N+]c1ccccc1/C=C/c1ccccc1C(F)(F)F,16 µM
7,[C-]#[N+]c1ccccc1/C=C/c1ccccc1OC,8 µM
8,[C-]#[N+]c1ccccc1/C=C(\CC)c1ccccc1,32 µM

# System: Staphylococcus aureus
# Assay: Antimicrobial activity against methicillin-resistant Staphylococcus aureus USA200 assessed as reduction in bacterial growth incubated for 18 to 20 hrs at 37 degC by broth microdilution method
# Format: functional
# Conditions: not given
# In short: as §1
row,Structure (SMILES),MIC
1,[C-]#[N+]c1ccccc1/C=C/c1ccccn1,64 µM
2,[C-]#[N+]c1ccccc1/C=C/c1ccc(C(F)(F)F)cc1,2 µM
3,[C-]#[N+]c1ccccc1/C=C/c1ccccc1,4 µM
4,CC/C(=C\c1ccccc1)c1ccccc1,> 128 µM
5,[C-]#[N+]c1ccc(/C=C/c2ccccc2)cc1,32 µM
6,[C-]#[N+]c1ccccc1/C=C/c1ccccc1C(F)(F)F,16 µM
7,[C-]#[N+]c1ccccc1/C=C/c1ccccc1OC,8 µM
8,[C-]#[N+]c1ccccc1/C=C(\CC)c1ccccc1,16 µM

# System: Staphylococcus aureus
# Assay: Antimicrobial activity against methicillin-resistant Staphylococcus aureus USA100 assessed as reduction in bacterial growth incubated for 18 to 20 hrs at 37 degC by broth microdilution method
# Format: functional
# Conditions: not given
# In short: as §1
row,Structure (SMILES),MIC
1,[C-]#[N+]c1ccccc1/C=C/c1ccccn1,64 µM
2,[C-]#[N+]c1ccccc1/C=C/c1ccc(C(F)(F)F)cc1,4 µM
3,[C-]#[N+]c1ccccc1/C=C/c1ccccc1,2 µM
4,CC/C(=C\c1ccccc1)c1ccccc1,> 128 µM
5,[C-]#[N+]c1ccc(/C=C/c2ccccc2)cc1,4 µM
6,[C-]#[N+]c1ccccc1/C=C/c1ccccc1C(F)(F)F,16 µM
7,[C-]#[N+]c1ccccc1/C=C/c1ccccc1OC,8 µM
8,[C-]#[N+]c1ccccc1/C=C(\CC)c1ccccc1,8 µM

# System: Staphylococcus aureus
# Assay: Antimicrobial activity against methicillin-resistant Staphylococcus aureus USA700 assessed as reduction in bacterial growth incubated for 18 to 20 hrs at 37 degC by broth microdilution method
# Format: functional
# Conditions: not given
# In short: as §1
row,Structure (SMILES),MIC
1,[C-]#[N+]c1ccccc1/C=C/c1ccccn1,32 µM
2,[C-]#[N+]c1ccccc1/C=C/c1ccc(C(F)(F)F)cc1,2 µM
3,[C-]#[N+]c1ccccc1/C=C/c1ccccc1,4 µM
4,CC/C(=C\c1ccccc1)c1ccccc1,> 128 µM
5,[C-]#[N+]c1ccc(/C=C/c2ccccc2)cc1,64 µM
6,[C-]#[N+]c1ccccc1/C=C/c1ccccc1C(F)(F)F,16 µM
7,[C-]#[N+]c1ccccc1/C=C/c1ccccc1OC,8 µM
8,[C-]#[N+]c1ccccc1/C=C(\CC)c1ccccc1,8 µM

# System: J774
# Format: cell-based
# Conditions: mouse, j774, 2 h, 128 µM
row,Structure (SMILES),Activity
1,[C-]#[N+]c1ccccc1/C=C/c1ccccn1,Toxic
2,[C-]#[N+]c1ccccc1/C=C/c1ccc(C(F)(F)F)cc1,Toxic
3,[C-]#[N+]c1ccccc1/C=C/c1ccccc1,Toxic
4,CC/C(=C\c1ccccc1)c1ccccc1,Toxic
5,[C-]#[N+]c1ccc(/C=C/c2ccccc2)cc1,Non-toxic
6,[C-]#[N+]c1ccccc1/C=C/c1ccccc1C(F)(F)F,Toxic
7,[C-]#[N+]c1ccccc1/C=C/c1ccccc1OC,Toxic
8,[C-]#[N+]c1ccccc1/C=C(\CC)c1ccccc1,Non-toxic

# System: Staphylococcus aureus
# Assay: Antimicrobial activity against methicillin-resistant Staphylococcus aureus NRS119 assessed as reduction in bacterial growth incubated for 18 to 20 hrs at 37 degC by broth microdilution method
# Format: functional
# Conditions: not given
# In short: as §1
row,Structure (SMILES),MIC
1,[C-]#[N+]c1ccccc1/C=C/c1ccccn1,128 µM
2,[C-]#[N+]c1ccccc1/C=C/c1ccc(C(F)(F)F)cc1,16 µM
3,[C-]#[N+]c1ccccc1/C=C/c1ccccc1,4 µM
4,CC/C(=C\c1ccccc1)c1ccccc1,> 128 µM
5,[C-]#[N+]c1ccc(/C=C/c2ccccc2)cc1,> 128 µM
6,[C-]#[N+]c1ccccc1/C=C/c1ccccc1C(F)(F)F,> 128 µM
7,[C-]#[N+]c1ccccc1/C=C/c1ccccc1OC,16 µM
8,[C-]#[N+]c1ccccc1/C=C(\CC)c1ccccc1,64 µM

# System: Staphylococcus aureus
# Assay: Antimicrobial activity against methicillin-sensitive Staphylococcus aureus NRS72 assessed as reduction in bacterial growth incubated for 18 to 20 hrs at 37 degC by broth microdilution method
# Format: functional
# Conditions: not given
# In short: as §1
row,Structure (SMILES),MIC
1,[C-]#[N+]c1ccccc1/C=C/c1ccccn1,64 µM
2,[C-]#[N+]c1ccccc1/C=C/c1ccc(C(F)(F)F)cc1,4 µM
3,CC/C(=C\c1ccccc1)c1ccccc1,> 128 µM
4,[C-]#[N+]c1ccc(/C=C/c2ccccc2)cc1,4 µM
5,[C-]#[N+]c1ccccc1/C=C/c1ccccc1C(F)(F)F,8 µM
6,[C-]#[N+]c1ccccc1/C=C/c1ccccc1OC,8 µM
7,[C-]#[N+]c1ccccc1/C=C(\CC)c1ccccc1,8 µM

# System: not listed separately
# Assay: Selectivity index, ratio of cytotoxicity against mouse J774 cells by MTS assay to MIC for methicillin-resistant Staphylococcus aureus
# Format: toxicity, cell-based
# Conditions: read-out: Selectivity Index
row,Structure (SMILES),selectivity ratio
1,[C-]#[N+]c1ccccc1/C=C/c1ccccc1,16

# System: J774
# Assay: Cytotoxicity against mouse J774 cells assessed as reduction in cell viability at 32 uM incubated for 2 hrs by MTS assay
# Format: cell-based
# Conditions: j774, 2 h
# In short: (§2)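 Murine J774 macrophages grown in DMEM with 10% FBS at 37 °C, 5% CO2. Compounds were tested in triplicate at 16, 32, 64 and 128 μM for 2 h, with DMSO-matched vehicle controls. MTS reagent was then added and absorbance read at OD490. Viability is given as percent of DMSO-treated cells (mean of triplicate ± standard deviation), compared by paired t-test (P < 0.05).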
row,Structure (SMILES),Activity
1,[C-]#[N+]c1ccccc1/C=C/c1ccccn1,Non-toxic
2,[C-]#[N+]c1ccccc1/C=C/c1ccc(C(F)(F)F)cc1,Non-toxic
3,[C-]#[N+]c1ccccc1/C=C/c1ccccc1,Non-toxic
4,CC/C(=C\c1ccccc1)c1ccccc1,Non-toxic
5,[C-]#[N+]c1ccc(/C=C/c2ccccc2)cc1,Non-toxic
6,[C-]#[N+]c1ccccc1/C=C/c1ccccc1C(F)(F)F,Non-toxic
7,[C-]#[N+]c1ccccc1/C=C/c1ccccc1OC,Non-toxic
8,[C-]#[N+]c1ccccc1/C=C(\CC)c1ccccc1,Non-toxic

# System: not listed separately
# Assay: Metabolic stability in human liver microsomes assessed as compound remaining incubated for 60 mins in presence of NADPH
# Format: ADME
# Conditions: read-out: Stability
row,Structure (SMILES),remaining at 1 h
1,[C-]#[N+]c1ccccc1/C=C/c1ccccc1,24%

# System: Staphylococcus aureus
# Assay: Bactericidal activity against methicillin-resistant Staphylococcus aureus USA300
# Format: functional
# Conditions: not given
row,Structure (SMILES),MBC
1,[C-]#[N+]c1ccccc1/C=C(\CC)c1ccccc1,> 128 µM

# System: J774
# Assay: Cytotoxicity against mouse J774 cells assessed as reduction in cell viability at 64 uM incubated for 2 hrs by MTS assay
# Format: cell-based
# Conditions: j774, 2 h
# In short: as §2
row,Structure (SMILES),Activity
1,[C-]#[N+]c1ccccc1/C=C/c1ccccn1,Non-toxic
2,[C-]#[N+]c1ccccc1/C=C/c1ccc(C(F)(F)F)cc1,Non-toxic
3,[C-]#[N+]c1ccccc1/C=C/c1ccccc1,Non-toxic
4,CC/C(=C\c1ccccc1)c1ccccc1,Non-toxic
5,[C-]#[N+]c1ccc(/C=C/c2ccccc2)cc1,Non-toxic
6,[C-]#[N+]c1ccccc1/C=C/c1ccccc1C(F)(F)F,Non-toxic
7,[C-]#[N+]c1ccccc1/C=C/c1ccccc1OC,Non-toxic
8,[C-]#[N+]c1ccccc1/C=C(\CC)c1ccccc1,Non-toxic

# System: J774
# Assay: Cytotoxicity against mouse J774 cells assessed as reduction in cell viability up to 64 uM incubated for 2 hrs by MTS assay
# Format: cell-based
# Conditions: j774, 2 h
# In short: as §2
row,Structure (SMILES),Activity
1,[C-]#[N+]c1ccccc1/C=C/c1ccccc1,Non-toxic
2,CC/C(=C\c1ccccc1)c1ccccc1,Non-toxic

# System: not listed separately
# Assay: Kinetic solubility of the compound in PBS
# Format: physicochemical
# Conditions: read-out: Kinetic_solubility
row,Structure (SMILES),solubility kinetic
1,[C-]#[N+]c1ccccc1/C=C/c1ccccc1,15.6 µM
